Results on five compounds are retold here after publication PMC8172216 (Pharmaceutical Biology, 2021).

Data set [1] in a line: Pharmacokinetics of saponins in rat plasma after oral gavage of raw. The format is in vivo, Sprague–Dawley rats. Particulars: for AUC0–t: SD rats, oral administration of SPN extract 1.0 g/kg; for AUC(0-t) / AUC(0-inf) / Cmax / Tmax / half-life: male, Sprague-Dawley, rat, plasma, po, 1 g/kg, oral gavage of raw P. notoginseng aqueous extract 1 g/kg, n = 6, mean ± SD; for AUC(0-t): AUC0–t; for AUC(0-t) / AUC(0-inf) / Cmax / Tmax: male SD rats; for AUC(0-inf): AUC0–∞; for half-life: t1/2, male SD rats; for time in which the maximum plasma concentration was achieved: after oral administration of RPN or SPN aqueous extract. Put shortly: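 Male SD rats (200–250 g, n = 6/group) were acclimatised for 7 d and fasted overnight with water. They received a single oral gavage of aqueous extract at 1 g/kg (5 mL/kg). Heparinized orbital blood was taken pre-dose and at 5 min to 48 h, then centrifuged and stored at −40 °C. Plasma was methanol-precipitated with theophylline internal standard and analysed by MRM. Cmax and Tmax were read directly; AUC and t1/2 were non-compartmental; results are mean ± SD.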

For data set [2] the following is noted: ref Ma et al. [2021]; cited from earlier work.

With `CC(C)=CCC[C@](C)(O[C@@H]1O[C@H](CO[C@@H]2O[C@H](CO)[C@@H](O)[C@H](O)[C@H]2O)[C@@H](O)[C@H](O)[C@H]1O)[C@H]1CC[C@]2(C)[C@@H]1[C@H](O)C[C@@H]1[C@@]3(C)CC[C@H](O[C@@H]4O[C@H](CO)[C@@H](O)[C@H](O)[C@H]4O[C@@H]4O[C@H](CO)[C@@H](O)[C@H](O)[C@H]4O)C(C)(C)[C@@H]3CC[C@]12C` [Rb1, ginsenoside Rb1], in data set [1], the “AUC0–t” value turned out to be 5094.06 ± 1453.14 ng/h/mL; the AUC(0-t) (commonly the area under the concentration-time curve up to a stated or last time point) worked out at 15100 ± 2380 ng·h/mL; the AUC(0-inf) – broadly, total exposure, with the tail of the curve extrapolated – turned out to be 15200 ± 2440 ng·h/mL; the Cmax (as a rule, the maximum level reached in the sampled fluid or tissue) came out at 997 ± 144 ng/mL. Besides, in data set [1], the Tmax (commonly the time at which the peak concentration occurs) turned out to be 8.67 ± 1.63 h and the half-life (commonly the time in which the quantity being followed falls by half) is 9.58 ± 1.11 h.
Take `CC(C)=CCC[C@](C)(O[C@@H]1O[C@H](CO)[C@@H](O)[C@H](O)[C@H]1O)[C@H]1CC[C@]2(C)[C@@H]1[C@H](O)C[C@@H]1[C@@]3(C)CC[C@H](O[C@@H]4O[C@H](CO)[C@@H](O)[C@H](O)[C@H]4O[C@@H]4O[C@H](CO)[C@@H](O)[C@H](O)[C@H]4O)C(C)(C)[C@@H]3CC[C@]12C` [Rd, ginsenoside Rd]: in data set [1], the “AUC0–t” value is 1396.89 ± 595.14 ng/h/mL, the AUC(0-t) is 3630 ± 569 ng·h/mL, the AUC(0-inf) came out at 4170 ± 733 ng·h/mL and the highest level (Cmax) was 164 ± 28.8 ng/mL. In data set [1], the Tmax stood at 8.67 ± 2.73 h and the half-life was 13.9 ± 1.71 h.
Consider `CC(C)=CCC[C@](C)(O[C@@H]1O[C@H](CO)[C@@H](O)[C@H](O)[C@H]1O)[C@H]1CC[C@]2(C)[C@@H]1[C@H](O)C[C@@H]1[C@@]3(C)CC[C@H](O)C(C)(C)[C@@H]3[C@@H](O[C@@H]3O[C@H](CO)[C@@H](O)[C@H](O)[C@H]3O[C@@H]3O[C@@H](C)[C@H](O)[C@@H](O)[C@H]3O)C[C@]12C` [Re, ginsenoside Re], for which, in data set [1] (rats), the “time in which the maximum plasma concentration was achieved” value is ≤ 1.63 h. For the same compound, in data set [1], the AUC(0-t) came out at 87.7 ± 20.7 ng·h/mL, the AUC(0-inf) was 91.7 ± 19.7 ng·h/mL, the Cmax is 28.1 ± 13.1 ng/mL and the Tmax came to 1.24 ± 0.49 h. Also, the half-life in data set [1] was 3.16 ± 1.73 h. In data set [1] (oral dose of raw and steamed P. notoginseng aqueous extracts, rats), the “AUC0–t and Cmax, steamed versus raw group” value is reported as “no significantly difference”.
As to `CC(C)=CCC[C@](C)(O[C@@H]1O[C@H](CO)[C@@H](O)[C@H](O)[C@H]1O)[C@H]1CC[C@]2(C)[C@@H]1[C@H](O)C[C@@H]1[C@@]3(C)CC[C@H](O)C(C)(C)[C@@H]3[C@@H](O[C@@H]3O[C@H](CO)[C@@H](O)[C@H](O)[C@H]3O)C[C@]12C` [Rg1, ginsenoside Rg1], in data set [1], the “AUC0–t” value was 176.63 ± 42.49 ng/h/mL, the AUC(0-t) is 808 ± 382 ng·h/mL, the AUC(0-inf) is 861 ± 355 ng·h/mL and the highest level (Cmax) was 66.7 ± 32.8 ng/mL. For the same compound, in data set [1], the Tmax came out at 9.33 ± 2.07 h and the half-life was 7.92 ± 6.73 h. In addition, in data set [1] (rats), the “time in which the maximum plasma concentration was achieved” value was ≤ 9.33 h.
Regarding `CC(C)=CC/C=C(\C)[C@H]1CC[C@]2(C)[C@@H]1[C@H](O)C[C@@H]1[C@@]3(C)CC[C@H](O[C@@H]4O[C@H](CO)[C@@H](O)[C@H](O)[C@H]4O[C@@H]4O[C@H](CO)[C@@H](O)[C@H](O)[C@H]4O)C(C)(C)[C@@H]3CC[C@]12C` [Rg5, ginsenoside Rg5], the “detection in rat plasma” value in data set [1] (after oral administration of P. notoginseng extracts, rats, listed as GRg5) is on record as “could not be detected”. For the same compound, the bioavailability (usually dose-corrected exposure relative to a reference, in per cent) in data set [2] is 0.67%.
